Assay results reported in ChEMBL document CHEMBL4011605, “N-Piperonyl substitution on aminoquinoline-pyrimidine hybrids: Effect on the antiplasmodial potency” (Eur J Med Chem, 2017).
Active and inactive are the calls of the source. The rule behind the calls is not given here.

Experiments:
Vero [1] = assay: Cytotoxicity against African green monkey Vero cells up to 9 uM; format: cell-based; conditions: chlorocebus sabaeus
Plasmodium falciparum [2] = assay: Antiplasmodial activity against chloroquine-sensitive Plasmodium falciparum D6 infected in red blood cells after 72 hrs by Malstat reagent based LDH assay; format: functional, cell-based; conditions: D6, 72 h
[3] = Selectivity index, ratio of IC50 for African green monkey Vero cells to IC50 for chloroquine-resistant Plasmodium falciparum W2; format: toxicity; conditions: read-out: Ratio IC50
Method in brief: (§1)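 Selectivity index is the ratio of the VERO cytotoxicity IC50 to the antiplasmodial IC50 for the strain named. VERO cells were tested up to a highest concentration of 9 µM.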

[4] = Selectivity index, ratio of IC50 for African green monkey Vero cells to IC50 for chloroquine-sensitive Plasmodium falciparum D6; format: toxicity; conditions: read-out: Ratio IC50; method in brief: as §1
Plasmodium falciparum [5] = assay: Antiplasmodial activity against chloroquine-resistant Plasmodium falciparum W2 infected in red blood cells after 72 hrs by Malstat reagent based LDH assay; format: functional, cell-based; conditions: W2, 72 h
Plasmodium falciparum [6] = assay: Potency index, ratio of chloroquine IC50 to compound IC50 for chloroquine-resistant Plasmodium falciparum W2; format: functional
Vero [7] = assay: Cytotoxicity against African green monkey Vero cells; format: cell-based; conditions: chlorocebus sabaeus
Method in brief: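 VERO (mammalian) cells were exposed to compounds up to a highest tested concentration of 9 µM. Cytotoxicity was expressed as IC50.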

Heme [8] = assay: Binding affinity to monomeric heme (unknown origin) assessed as decrease in intensity of soret band at 0.5 to 70 uM at pH 5.4 and 7.4 by titration based UV-vis spectrophotometric analysis
Method in brief: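 Hemin stock (1.0 mM in DMSO, kept at 4 °C in the dark) is diluted daily to 10 µM monomeric heme in 0.02 M HEPES pH 7.4 or 0.02 M MES pH 5.4. Drug comes from a 1.0 mM DMSO stock and is titrated at 0.5–70 µM. After each addition the sample is mixed and the Soret band at 402 nm is read.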

Heme [9] = assay: Binding affinity to monomeric heme (unknown origin) assessed as mole fraction of compound required to show 1:1 stoichiometry for heme-compound complex at pH 5.4 to 7.4 by Job's plot method
Method in brief: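 Binding stoichiometry with monomeric heme is found by Job's continuous variation. Total drug plus heme is held at 10 µM, at pH 7.4 (HEPES) and at pH 5.4 (MES), with heme from a DMSO hemin stock. Absorbance is plotted against drug mole fraction.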

mu-oxodimeric heme [10] = assay: Binding affinity to mu-oxodimeric heme (unknown origin) in aqueous NaOH solution at 0.5 to 70 uM at pH 5.8 by titration-based UV-vis spectrophotometric analysis
Method in brief: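 µ-Oxodimeric heme: hemin chloride is dissolved to 1.0 mM in 0.1 M aqueous NaOH with 30 min sonication, then diluted to 10 µM in 20 mM phosphate pH 5.8. Aliquots of a 1.0 mM drug stock are added stepwise (0.5–70 µM), and absorbance at 362 nm is recorded.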

mu-oxodimeric heme [11] = assay: Binding affinity to mu-oxodimeric heme (unknown origin) in aqueous NaOH solution assessed as 1:1 stoichiometry for heme-compound complex at 10 uM at pH 5.8 by Job's plot method

Structure (SMILES) | Activity (Vero [1]) | IC50 (Plasmodium falciparum [2]) [nM] | selectivity ratio [3] | selectivity ratio [4] | IC50 (Plasmodium falciparum [5]) [nM] | Ratio IC50 (Plasmodium falciparum [6]) | IC50 (Vero [7]) [nM] | Activity (Heme [8]) | Activity (Heme [9]) [molar ratio] | Activity (mu-oxodimeric heme [10]) | Activity (mu-oxodimeric heme [11])
CCN(CC)CCCC(C)Nc1ccnc2cc(Cl)ccc12 (stereo not drawn) [CHLOROQUINE] | Non-Toxic | – | – | – | – | – | – | – | – | – | –
Cc1cc(N(CCNc2ccnc3cc(Cl)ccc23)Cc2ccc3c(c2)OCO3)nc(Cl)n1 | Non-Toxic | 590 | > 12.3 | > 16.8 | 780 | – | – | – | – | – | –
Cc1cc(N(CCNc2ccnc3cc(Cl)ccc23)Cc2ccc3c(c2)OCO3)nc(N2CCOCC2)n1 | Non-Toxic | 50 | > 66.8 | > 243 | 220 | 2 - 5 | – | – | – | – | –
CCN1CCN(c2cc(C)nc(N(CCCNc3ccnc4cc(Cl)ccc34)Cc3ccc4c(c3)OCO4)n2)CC1 | Non-Toxic | 120 | > 37.9 | > 71.1 | 220 | 2 - 5 | – | – | – | – | –
Cc1cc(Cl)nc(N(CCNc2ccnc3cc(Cl)ccc23)Cc2ccc3c(c2)OCO3)n1 | Non-Toxic | 480 | > 9.8 | > 20.5 | 1010 | – | – | – | – | – | –
Cc1cc(N2CCCC2)nc(N(CCNc2ccnc3cc(Cl)ccc23)Cc2ccc3c(c2)OCO3)n1 | Non-Toxic | 150 | > 9.8 | > 59.2 | 930 | – | – | – | – | – | –
Cc1cc(N2CCOCC2)nc(N(CCCNc2ccnc3cc(Cl)ccc23)Cc2ccc3c(c2)OCO3)n1 | – | 130 | 9.4 | 67 | 930 | – | 8680 | – | – | – | –
Cc1cc(N(CCNc2ccnc3cc(Cl)ccc23)Cc2ccc3c(c2)OCO3)nc(N2CCCC2)n1 | Non-Toxic | 40 | > 243 | > 243 | 100 | – | – | – | – | – | –
Clc1ccc2c(NCCNCc3ccc4c(c3)OCO4)ccnc2c1 | Non-Toxic | 30 | > 54.3 | > 243 | 50 | 8 | – | – | – | – | –
CCN1CCN(c2nc(C)cc(N(CCCNc3ccnc4cc(Cl)ccc34)Cc3ccc4c(c3)OCO4)n2)CC1 | Non-Toxic | 40 | > 47.6 | > 194 | 170 | 2 - 5 | – | – | – | – | –
Cc1cc(N(CCCNc2ccnc3cc(Cl)ccc23)Cc2ccc3c(c2)OCO3)nc(N2CCCCC2)n1 | Non-Toxic | 150 | > 8.8 | > 59.8 | 990 | – | – | – | – | – | –
Cc1cc(N(CCCNc2ccnc3cc(Cl)ccc23)Cc2ccc3c(c2)OCO3)nc(N2CCCC2)n1 | Non-Toxic | 50 | > 96.9 | > 192 | 90 | 2 - 5 | – | – | – | – | –
Cc1cc(N(CCCNc2ccnc3cc(Cl)ccc23)Cc2ccc3c(c2)OCO3)nc(N2CCOCC2)n1 | Non-Toxic | 150 | > 9.5 | > 60 | 910 | – | – | – | – | – | –
Cc1cc(Cl)nc(N(CCCNc2ccnc3cc(Cl)ccc23)Cc2ccc3c(c2)OCO3)n1 | Non-Toxic | 1110 | > 1.9 | > 8.6 | 5160 | – | – | – | – | – | –
CCN1CCN(c2nc(C)cc(N(CCNc3ccnc4cc(Cl)ccc34)Cc3ccc4c(c3)OCO4)n2)CC1 | Non-Toxic | 20 | > 60.4 | > 243 | 50 | 8 | – | Active | 0.5 | Active | Active
Cc1cc(N2CCOCC2)nc(N(CCNc2ccnc3cc(Cl)ccc23)Cc2ccc3c(c2)OCO3)n1 | – | 130 | 8.5 | 51.4 | 810 | – | 6860 | – | – | – | –
Cc1cc(N2CCCCC2)nc(N(CCCNc2ccnc3cc(Cl)ccc23)Cc2ccc3c(c2)OCO3)n1 | Non-Toxic | 150 | > 24.2 | > 57.2 | 360 | – | – | – | – | – | –
Cc1cc(N(CCCNc2ccnc3cc(Cl)ccc23)Cc2ccc3c(c2)OCO3)nc(Cl)n1 | Non-Toxic | 460 | > 8.4 | > 20.9 | 1140 | – | – | – | – | – | –
Clc1ccc2c(NCCCNCc3ccc4c(c3)OCO4)ccnc2c1 | Non-Toxic | 40 | > 84.5 | > 243 | 100 | 2 - 5 | – | – | – | – | –
Cc1cc(N(CCNc2ccnc3cc(Cl)ccc23)Cc2ccc3c(c2)OCO3)nc(N2CCCCC2)n1 | Non-Toxic | 50 | > 30.5 | > 174 | 290 | – | – | – | – | – | –
Cc1cc(N2CCCCC2)nc(N(CCNc2ccnc3cc(Cl)ccc23)Cc2ccc3c(c2)OCO3)n1 | Non-Toxic | 170 | > 15.9 | > 53.6 | < 430 | – | – | – | – | – | –
Cc1cc(N2CCCC2)nc(N(CCCNc2ccnc3cc(Cl)ccc23)Cc2ccc3c(c2)OCO3)n1 | Non-Toxic | 120 | > 15.1 | > 76.7 | 590 | – | – | – | – | – | –
CCN1CCN(c2cc(C)nc(N(CCNc3ccnc4cc(Cl)ccc34)Cc3ccc4c(c3)OCO4)n2)CC1 | Non-Toxic | 30 | > 60.4 | > 239 | 140 | 2 - 5 | – | – | – | – | –
